Assay results as given in ChEMBL document CHEMBL4665627 (Eur J Med Chem, 2019).
Values after ≈ are worked out from the molar mass of the structure shown. Active and inactive are the calls of the source. No cut-off for these calls is given here.

Legend:
[1] = tested on: Staphylococcus aureus; assay: Antibacterial activity against methicillin-resistant Staphylococcus aureus assessed as bacterial growth inhibition in presence of cefathiamidine by CLSI protocol based two fold serial dilution method; assay type: functional
In short: (§1)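 Checkerboard-type pairing, with each agent tested alone and combined by CLSI two-fold serial dilution. MICs are from three independent experiments. FIC index = (MIC of A combined/MIC of A alone) + (MIC of B combined/MIC of B alone). An index ≤1 is read as synergistic and 1–2 as additive.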

[2] = tested on: Candida parapsilosis; assay: Antifungal activity against Candida parapsilosis ATCC 22019 assessed as inhibition of fungal growth after 24 hrs by CLSI protocol based two fold serial dilution method; assay type: functional; details: Lodderomyces parapsilosis
In short: (§2)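 Two-fold serial broth dilution in 96-well plates following CLSI; MIC (mM) taken as the lowest concentration giving complete growth inhibition; MIC values from three independent experiments.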

[3] = tested on: Staphylococcus aureus; assay: Additive antibacterial activity against Staphylococcus aureus assessed as fractional inhibitory concentration index in presence of cefathiamidine by CLSI protocol based two fold serial dilution method; assay type: functional
[4] = tested on: Klebsiella pneumoniae; assay: Potentiation of cefathiamidine-induced antibacterial activity against Klebsiella pneumoniae assessed as fold reduction in cefathiamidine MIC by CLSI protocol based two fold serial dilution method; assay type: functional
[5] = biological target: DNA gyrase (Escherichia coli, UniProt P0AES4+P0AES6); assay: Inhibition of Escherichia coli DNA gyrase holoenzyme assessed as reduction in pBR322 DNA supercoiling using pBR322 plasmid DNA as substrate incubated for 90 mins in presence of ATP by ethidium bromide staining based agarose gel electrophoresis analysis; assay type: protein-complex assay
[6] = tested on: Escherichia coli; assay: Antibacterial activity against Escherichia coli assessed as inhibition of bacterial growth after 24 hrs by CLSI protocol based two fold serial dilution method; assay type: functional; in short: as §2
[7] = tested on: Escherichia coli; assay: Antibacterial activity against Escherichia coli ATCC 25922 assessed as inhibition of bacterial growth after 24 hrs by CLSI protocol based two fold serial dilution method; assay type: functional; in short: as §2
[8] = tested on: DNA; assay: Competitive binding affinity to Klebsiella pneumoniae DNA assessed as increase in DNA intercalation by measuring increase in absorbance at around 260 nm by UV spectroscopy; assay type: nucleic-acid assay
In short: (§3)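 Competitive binding with neutral red as spectral probe on K. pneumoniae DNA, monitored by UV-vis absorption spectroscopy.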

[9] = tested on: Escherichia coli; assay: Synergistic antibacterial activity against Escherichia coli assessed as fractional inhibitory concentration index in presence of cefathiamidine by CLSI protocol based two fold serial dilution method; assay type: functional
[10] = tested on: Pseudomonas aeruginosa; assay: Antibacterial activity against Pseudomonas aeruginosa ATCC 27853 assessed as inhibition of bacterial growth after 24 hrs by CLSI protocol based two fold serial dilution method; assay type: functional; in short: as §2
[11] = tested on: Klebsiella pneumoniae; assay: Synergistic antibacterial activity against Klebsiella pneumoniae assessed as fractional inhibitory concentration index in presence of cefathiamidine by CLSI protocol based two fold serial dilution method; assay type: functional
[12] = tested on: Pseudomonas aeruginosa; assay: Antibacterial activity against Pseudomonas aeruginosa assessed as inhibition of bacterial growth after 24 hrs by CLSI protocol based two fold serial dilution method; assay type: functional; in short: as §2
[13] = tested on: Klebsiella pneumoniae; assay: Induction of membrane permeabilization in Klebsiella pneumoniae at 12 times MIC measured after 1 hr by propidium iodide staining based fluorescence assay; assay type: functional, organism-based
[14] = tested on: Candida tropicalis; assay: Antifungal activity against Candida tropicalis assessed as inhibition of fungal growth after 24 hrs by CLSI protocol based two fold serial dilution method; assay type: functional; in short: as §2
[15] = tested on: Staphylococcus aureus; assay: Antibacterial activity against methicillin-resistant Staphylococcus aureus N315 assessed as inhibition of bacterial growth after 24 hrs by CLSI protocol based two fold serial dilution method; assay type: functional
[16] = Inhibition of Saccharomyces cerevisiae CGMCC 2.145 chitin synthase using GlcNAc and UDP-GlcNAc as substrate incubated for 60 mins by microplate reader analysis
In short: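 Chitin synthase IC50 determined from concentration–inhibition curves.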

[17] = tested on: Acinetobacter baumannii; assay: Antibacterial activity against Acinetobacter baumannii assessed as inhibition of bacterial growth after 24 hrs by CLSI protocol based two fold serial dilution method; assay type: functional; in short: as §2
[18] = tested on: Enterococcus faecalis; assay: Antibacterial activity against Enterococcus faecalis assessed as inhibition of bacterial growth after 24 hrs by CLSI protocol based two fold serial dilution method; assay type: functional; in short: as §2
[19] = tested on: DNA; assay: Competitive binding affinity to Klebsiella pneumoniae DNA assessed as increase in DNA-NR probe absorption intensity at wavelength of 460 nm by UV spectroscopy; assay type: nucleic-acid assay; in short: as §3
[20] = tested on: DNA; assay: Binding affinity to Klebsiella pneumoniae DNA assessed as cleavage of DNA at 50 uM and pH 7.4 and 37 °C incubated for 6 hrs by gel electrophoresis analysis
[21] = tested on: Klebsiella pneumoniae; assay: Antibacterial activity against Klebsiella pneumoniae measured every 24 hrs after 10 passages by serial dilution method; assay type: functional, organism-based
[22] = tested on: DNA; assay: Binding affinity to Klebsiella pneumoniae DNA assessed as increase in absorption peak of DNA by UV-Vis spectroscopy; assay type: nucleic-acid assay
In short: (§4)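 DNA isolated from K. pneumoniae held at fixed concentration while test compound is added in stepwise, proportional increments; UV-vis absorption spectra recorded, following the 260 nm DNA band.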

[23] = tested on: Staphylococcus aureus; assay: Synergistic antibacterial activity against methicillin-resistant Staphylococcus aureus assessed as fractional inhibitory concentration index in presence of cefathiamidine by CLSI protocol based two fold serial dilution method; assay type: functional; in short: as §1
[24] = tested on: Staphylococcus aureus; assay: Antibacterial activity against Staphylococcus aureus ATCC 29213 assessed as inhibition of bacterial growth after 24 hrs by CLSI protocol based two fold serial dilution method; assay type: functional
[25] = tested on: DNA; assay: Competitive binding affinity to Klebsiella pneumoniae DNA assessed as intercalating activity by measuring decrease in DNA-NR probe absorption spectra at wavelength of 530 nm by UV spectroscopy; assay type: nucleic-acid assay; in short: as §3
[26] = tested on: Escherichia coli; assay: Antibacterial activity against Escherichia coli assessed as bacterial growth inhibition in presence of cefathiamidine by CLSI protocol based two fold serial dilution method; assay type: functional; in short: as §2
[27] = tested on: DNA; assay: Binding affinity to Klebsiella pneumoniae DNA assessed as intercalating activity by measuring intrinsic binding constant by UV-Vis spectroscopy; assay type: nucleic-acid assay; in short: as §4
[28] = tested on: Staphylococcus aureus; assay: Antibacterial activity against Staphylococcus aureus ATCC 25923 assessed as inhibition of bacterial growth after 24 hrs by CLSI protocol based two fold serial dilution method; assay type: functional; in short: as §2
[29] = tested on: Klebsiella pneumoniae; assay: Antibacterial activity against Klebsiella pneumoniae assessed as bacterial growth inhibition in presence of cefathiamidine by CLSI protocol based two fold serial dilution method; assay type: functional; in short: as §2
[30] = tested on: DNA; assay: Binding affinity to Klebsiella pneumoniae DNA assessed as red shift in absorption spectra by UV-Vis spectroscopy; assay type: nucleic-acid assay; in short: as §4
[31] = tested on: Aspergillus fumigatus; assay: Antifungal activity against Aspergillus fumigatus assessed as inhibition of fungal growth after 24 hrs by CLSI protocol based two fold serial dilution method; assay type: functional; in short: as §2
[32] = tested on: Klebsiella pneumoniae; assay: Antibacterial activity against Klebsiella pneumoniae assessed as inhibition of bacterial growth after 24 hrs by CLSI protocol based two fold serial dilution method; assay type: functional; in short: as §2
[33] = tested on: Candida albicans; assay: Antifungal activity against Candida albicans assessed as inhibition of fungal growth after 24 hrs by CLSI protocol based two fold serial dilution method; assay type: functional; in short: as §2
[34] = tested on: Saccharomyces cerevisiae; assay: Inhibition of Saccharomyces cerevisiae CGMCC 2.145 chitin synthase at 300 ug/ml using GlcNAc and UDP-GlcNAc as substrate incubated for 60 mins by microplate reader analysis relative to control; details: dose 300.0 µg/ml
In short: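 Chitin synthase inhibition ratio measured at 300 µg/mL test compound, relative to untreated control.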

[35] = tested on: Staphylococcus aureus; assay: Antibacterial activity against Staphylococcus aureus assessed as bacterial growth inhibition in presence of cefathiamidine by CLSI protocol based two fold serial dilution method; assay type: functional; in short: as §2
[36] = tested on: DNA; assay: Binding affinity to Klebsiella pneumoniae DNA assessed as hyperchromic shift by UV-Vis spectroscopy; assay type: nucleic-acid assay; in short: as §4
[37] = tested on: Staphylococcus aureus; assay: Antibacterial activity against Staphylococcus aureus assessed as inhibition of bacterial growth after 24 hrs by CLSI protocol based two fold serial dilution method; assay type: functional; in short: as §2
[38] = tested on: Klebsiella pneumoniae; assay: Bactericidal activity against Klebsiella pneumoniae assessed as log reduction in viable bacteria at 4 times MIC incubated for 1 hr followed by plating on agar plate and measured after 24 hrs by time kill assay; assay type: functional
In short: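 Time-kill kinetics for K. pneumoniae at 4 × MIC.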

[39] = Cytotoxicity against mouse RAW264.7 cells assessed as cell viability at 128 ug/ml after 72 hrs by MTT assay relative to control; assay type: cell-based; details: at 128 µg/mL, read-out: Activity
In short: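 RAW 264.7 mouse macrophage cells exposed to test compound; viability by colorimetric MTT proliferation assay; standard deviation from three independent experiments.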

[40] = tested on: Candida albicans; assay: Antifungal activity against Candida albicans ATCC 90023 assessed as inhibition of fungal growth after 24 hrs by CLSI protocol based two fold serial dilution method; assay type: functional; in short: as §2

SMILES: CCn1cc(-c2csc(N)n2)c(=O)c2cc(F)c(N3CCN(CC#N)CC3)cc21
- MIC [1]: 2 µM
- MIC [2]: 19 µM (≈ 7.84 µg/mL)
- fractional inhibitory concentration index (FICI) [3]: 1.12
- fold change (FC) [4]: 2
- IC50 [5]: 16.7 µM
- MIC [6]: 39 µM (≈ 16.1 µg/mL)
- MIC [7]: 10 µM (≈ 4.12 µg/mL)
- Activity [8]: Active
- fractional inhibitory concentration index (FICI) [9]: 0.73
- MIC [10]: 19 µM (≈ 7.84 µg/mL)
- fractional inhibitory concentration index (FICI) [11]: 0.7
- MIC [12]: 19 µM (≈ 7.84 µg/mL)
- Activity [13]: Active
- MIC [14]: 39 µM (≈ 16.1 µg/mL)
- MIC [15]: 19 µM (≈ 7.84 µg/mL)
- IC50 [16]: 180 µM
- MIC [17]: 19 µM (≈ 7.84 µg/mL)
- MIC [18]: 19 µM (≈ 7.84 µg/mL)
- Activity [19]: Active
- Activity [20]: inactive
- Activity [21]: Active
- Activity [22]: Active
- fractional inhibitory concentration index (FICI) [23]: 0.61
- MIC [24]: 10 µM (≈ 4.12 µg/mL)
- Activity [25]: Active
- MIC [26]: 10 µM
- K [27]: 1.43 10^4L/mol
- MIC [28]: 10 µM (≈ 4.12 µg/mL)
- MIC [29]: 1 µM
- Activity [30]: Active
- MIC [31]: 19 µM (≈ 7.84 µg/mL)
- MIC [32]: 5 µM (≈ 2.06 µg/mL)
- MIC [33]: 10 µM (≈ 4.12 µg/mL)
- inhibition [34]: 64.6%
- MIC [35]: 10 µM
- Activity [36]: Active
- MIC [37]: 10 µM (≈ 4.12 µg/mL)
- Activity [38]: >2.5 log10CFU/ml
- viability at 72 h, 128 ug/ml [39]: 80.2%
- MIC [40]: 10 µM (≈ 4.12 µg/mL)
